KCNQ1 pot = human KCNQ1 channel potentiation or activation | B-score at 10 µM | AID 2648 | hit rate 0.35% among 310,000 | CHO-K1 KCNQ1, thallium flux FluxOR fluorescence; active compounds read high;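 active = fluorescence ratio B-score, a plate-corrected score, at least three library SD, with initial intensity B-score within 5 SD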
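Assay system: CHO-K1 cells stably expressing KCNQ1. Medium: assay buffer for compound exposure, DMSO matched across wells. Timing: 37 °C overnight plating, 90-min dark dye load, 20-min compound pretreatment. Signal: kinetic FluxOR fluorescence, 10 s baseline plus 110 s post-stimulus.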
Kir21 block = blocks the mouse Kir2.1 inward-rectifier potassium channel. P35561. hit rate 0.85% among 310,000. B-score at 10 µM. HEK293-Kir2.1, FluxOR thallium flux fluorescence; active compounds read low. AID 1672;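 active = fluorescence ratio B-score at or below minus 3 SD of library scores, with starting-brightness B-score within 2 SD, cut at about -4.2 in these data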;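 note: channel flux triggered by added potassium and thallium sulfate stimulus; B-score of peak minus minimum fluorescence over baseline after thallium stimulus; more negative B-score means stronger Kir2.1 block with less thallium influx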
KCNQ1 inh = human KCNQ1 channel inhibition | CHO-K1 KCNQ1, FluxOR thallium flux fluorescence; active compounds read high | P51787 | AID 2642 | B-score at 10 µM | hit rate 1.3% among 310,000;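 active = compounds whose thallium flux B-score, printed positive for inhibition, exceeds three library SD while starting fluorescence stays within three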;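 note: channel opened by potassium depolarization with thallium stimulus after 20 min compound exposure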
KCNK9 inh = inhibitors of human KCNK9 two-pore domain potassium channel. AID 488922. hit rate 1.2% among 310,000. HEK293 KCNK9, FluxOR thallium flux fluorescence; active compounds read low. B-score at 10 µM. Q9NPC2;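 active = ratio B-score over 3 SD below the library mean, with starting fluorescence within 5 SD of its mean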;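 note: negative B-score means less thallium flux so channel inhibition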
Target sequence (Q9NPC2 whole entry, looked up, the tested form may be a part): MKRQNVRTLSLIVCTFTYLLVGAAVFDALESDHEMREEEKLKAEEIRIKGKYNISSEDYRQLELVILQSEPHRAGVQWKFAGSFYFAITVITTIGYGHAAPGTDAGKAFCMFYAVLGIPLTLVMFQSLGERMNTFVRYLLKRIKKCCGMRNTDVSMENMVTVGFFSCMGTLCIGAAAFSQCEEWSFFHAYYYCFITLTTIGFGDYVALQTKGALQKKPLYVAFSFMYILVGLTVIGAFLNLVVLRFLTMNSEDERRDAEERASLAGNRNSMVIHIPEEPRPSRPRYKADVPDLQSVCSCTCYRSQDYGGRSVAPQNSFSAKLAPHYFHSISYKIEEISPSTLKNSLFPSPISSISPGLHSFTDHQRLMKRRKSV
KCNK3 block = human KCNK3 channel inhibition, primary screen. O14649. CHO-KCNK3 thallium flux, FluxOR fluorescence; active compounds read low. B-score at 10 µM. hit rate 0.84% among 340,000. AID 602410;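 active = B-score under library mean minus 4 SD, starting fluorescence ratio at most library mean plus 5 SD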;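 note: more negative B-score means stronger inhibition of thallium flux through KCNK3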
Target sequence (O14649 whole entry, looked up): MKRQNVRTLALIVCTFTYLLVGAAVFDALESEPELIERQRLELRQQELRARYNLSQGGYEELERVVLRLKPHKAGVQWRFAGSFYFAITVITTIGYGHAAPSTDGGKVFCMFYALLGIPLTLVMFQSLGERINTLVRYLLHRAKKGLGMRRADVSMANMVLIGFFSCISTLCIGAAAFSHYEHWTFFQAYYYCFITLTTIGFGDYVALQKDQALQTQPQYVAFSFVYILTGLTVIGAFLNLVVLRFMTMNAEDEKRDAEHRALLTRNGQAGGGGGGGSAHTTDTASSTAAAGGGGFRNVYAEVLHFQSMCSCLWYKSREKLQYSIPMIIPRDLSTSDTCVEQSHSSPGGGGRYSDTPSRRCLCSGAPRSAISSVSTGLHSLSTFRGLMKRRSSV
hERG protect = hERG (human) protection from proarrhythmic block. CHO-hERG, FluxOR thallium flux, dofetilide IC70 present. activation (rescue from dofetilide block), less the hit threshold, % at 10 µM. Q12809. AID 1511. hit rate 0.51% among 310,000;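 active = activation above the mean of controls blocked by dofetilide plus 5 SD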;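 note: thallium influx through hERG after potassium depolarization seen as dye fluorescence rise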
KCNK9 inh conf = confirmation of human KCNK9 potassium channel inhibitors. shares compounds with KCNK9 inh. HEK293 KCNK9 cells, FluxOR thallium flux fluorescence. inhibition, % at 10 µM. hit rate 43% among 4,900;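 active = thallium signal inhibited by more than 5 SD of the compound-free buffer control wells, on both duplicate plates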
Kir2-1 spec = tests whether KCNK9 modulators also affect mouse Kir2.1 | shares compounds with KCNK9 inh | Kir2.1 cells, FluxOR thallium flux fluorescence | inhibition, % at 10 µM | hit rate 4% among 4,900 | AID 492993;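 active = thallium signal drop more than 5 SD beyond the mean of the no-compound control wells, seen in both duplicate plates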;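 note: signal is fluorescence rise after thallium addition divided by baseline fluorescence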
KCNK9 uninduced = non-induced cell nonspecific activity of KCNK9 modulators; shares compounds with KCNK9 inh; non-induced KCNK9-HEK293, FluxOR thallium flux; inhibition, % at 10 µM; hit rate 40% among 4,900;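 active = thallium signal drop beyond 5 SD of the untreated control mean, on both duplicate plates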
Large screens that a line does not name were inactive (follow-up assays come after a bar, where shown). In the library only some 3.7% were active in any assay of this set; here they are far more common.

Cc1ccsc1/C=N/N1CCN(C2c3ccccc3-c3ccccc32)CC1	none | KCNK9 inh conf inactive | Kir2-1 spec inactive | KCNK9 uninduced 27%
Nc1c(C(=O)Nc2ccccc2)c2nc3ccccc3nc2n1-c1ccc(O)cc1	none
CC(CCc1ccccc1)NC(=O)CNC(=O)N1CC(=O)Nc2ccccc21 (stereo not drawn)	none
COc1ccc(C(C)=O)cc1CSc1nc2ccccc2c(=O)n1-c1ccccc1C	KCNK9 inh -9 | KCNK9 inh conf 32% | Kir2-1 spec inactive | KCNK9 uninduced 32%
Cc1c(Cl)cccc1NC(=O)CCN1CCC(C(N)=O)CC1	none
Cc1ccc(/C=N/N2CCN(Cc3ccccc3)CC2)cc1	none
CC(=O)c1ccc(OCC(=O)NC(=O)NC2CCCCC2)cc1	none
CC12CCC(C(=O)Nc3ccc(Br)cn3)(OC1=O)C2(C)C (stereo not drawn)	none
COc1ccc(C(=O)C(OC(=O)c2ccccc2)c2ccccc2)cc1 (stereo not drawn)	KCNK9 inh -13.6 | KCNK9 inh conf 53.0% | Kir2-1 spec inactive | KCNK9 uninduced 30.0%
O=C(NC(=S)Nc1nc2c(s1)CCCC2)c1ccccc1	none
CCN(CC)CCN1c2ccccc2Sc2ccc3ccccc3c21	none
CC(C)(C)NC(=O)C[C@H]1C[C@H](C(=O)N2CCCCC2)[C@@]2(C)c3[nH]c4ccc(Cl)cc4c3CCN2C1=O	none (no result: KCNQ1 pot, Kir21 block, KCNQ1 inh, KCNK9 inh, hERG protect)
COCCOc1cc(N(CC(=O)N(C)C)S(=O)(=O)c2ccccc2)c(Cl)cc1Cl	none
CC(O)(Cc1cccnc1)c1cccs1 (stereo not drawn)	none (no result: KCNQ1 pot, Kir21 block, KCNQ1 inh, KCNK9 inh, hERG protect)
COc1ccc(-c2nnc(SCc3cc(C)cc(C)c3)o2)cc1	none | KCNK9 inh conf inactive | Kir2-1 spec inactive | KCNK9 uninduced inactive
COc1ccc(OC)c(S(=O)(=O)Nc2c(NC3CCCCC3)c3ccccc3oc2=O)c1	none
O=C(Nn1c(SCc2ccc(F)cc2)nc2ccsc2c1=O)c1ccccc1	KCNK9 inh -11 | KCNK9 inh conf 74% | Kir2-1 spec inactive | KCNK9 uninduced 46%
O=c1cc(-c2ccccc2)nc2c(-c3ccccc3)c(C(F)(F)F)[nH]n12	KCNQ1 pot 13, hERG protect 54.3 | KCNK9 inh conf inactive | Kir2-1 spec inactive | KCNK9 uninduced inactive
Cc1ccc(N2C(=O)CC(Cc3cccc(C)c3)C2=O)cc1 (stereo not drawn)	none
COc1ccccc1-n1c2nc3ccccc3nc2c2c(=O)n(-c3cc(C)cc(C)c3)cnc21	KCNK9 inh -8.5 | KCNK9 inh conf inactive | Kir2-1 spec inactive | KCNK9 uninduced 25%
O=C1CCN(CCc2ccccc2)CCN1CCSc1ccc(Br)cc1	none | KCNK9 inh conf inactive | Kir2-1 spec inactive | KCNK9 uninduced inactive
O=C(Nc1cscc1S(=O)(=O)c1ccccc1)c1ccccc1Cl	KCNK9 inh -8.6 | KCNK9 inh conf 41% | Kir2-1 spec inactive | KCNK9 uninduced 34%
C/C(=N\Nc1ncc(Cl)cc1Cl)c1ccccn1	KCNQ1 inh 11, KCNK9 inh -10.4 | KCNK9 inh conf 49.5% | Kir2-1 spec inactive | KCNK9 uninduced 36.0%
Cc1cccc2c(C(=O)O)cc(-c3cccnc3)nc12	none
O=C(CN1CCN(C(c2ccccc2)c2ccccc2)CC1)N1N=CCC1c1ccccc1 (stereo not drawn)	none
Cc1cccc(N2CCN(C(=O)CCC(=O)N3CC(C)Oc4ccc(C)cc43)CC2C)c1 (stereo not drawn)	none | KCNK9 inh conf inactive | Kir2-1 spec inactive | KCNK9 uninduced inactive
CC(/C=C1\SC(=S)N(NC(=O)c2ccc(C)cc2)C1=O)=C\c1ccccc1	none
Cc1ccc(NC(=O)c2cccc(OC(F)F)c2)c(OC(F)F)c1	KCNK9 inh -8.7 | KCNK9 inh conf 54% | Kir2-1 spec inactive | KCNK9 uninduced 35%
O=S(=O)(c1cccc2nsnc12)N1CCN(C/C=C\c2ccccc2)CC1	none | KCNK9 inh conf inactive | Kir2-1 spec inactive | KCNK9 uninduced inactive
Cc1ccc(C(=O)N(c2ccccc2)C2CC(C)N(C(=O)c3ccco3)c3ccccc32)cc1 (stereo not drawn)	none | KCNK9 inh conf inactive | Kir2-1 spec inactive | KCNK9 uninduced inactive
CC(C)=CCc1c(O)ccc(C2COc3c(CC=C(C)C)c(O)cc(O)c3C2=O)c1O (stereo not drawn)	KCNK9 inh -23.8 | KCNK9 inh conf 65.5% | Kir2-1 spec inactive | KCNK9 uninduced 27.5%
C=CS(=O)(=O)N(Cc1ccccc1Br)[C@H](CO)CC(C)C	none (no result: KCNQ1 pot, Kir21 block, KCNQ1 inh, KCNK9 inh, hERG protect)
CN1CCN(CC(=O)Nc2ccccc2Sc2ccccc2)CC1	none
CCCCn1c(-c2csc(CC)c2)n[nH]c1=S	none
c1ccc(-n2ncc3cccnc32)cc1	none
COc1ccc(/C=N/Nc2cc(N3CCCC3)nc(N3CCCC3)n2)cc1	KCNQ1 inh 8 | KCNK9 inh conf inactive | Kir2-1 spec inactive | KCNK9 uninduced inactive
N#C/C(=C/c1ccc(N2CCCCCC2)o1)c1ccc(F)cc1	KCNK9 inh -9.25, KCNK3 block -10.6 | KCNK9 inh conf 58.5% | Kir2-1 spec inactive | KCNK9 uninduced 70.5%
CCn1c(COc2cccc(C)c2)nc2ccccc21	none
CC1=C(C(=O)N2CCCC(CCC(=O)NCc3ccccc3F)C2)OCCO1 (stereo not drawn)	none
CC(C)COc1ccc(CSCCNC(=S)Nc2ccccc2)cc1	KCNQ1 inh 9 | KCNK9 inh conf inactive | Kir2-1 spec inactive | KCNK9 uninduced inactive
CC(NC(=O)CCCCCN1C(=O)c2ccccc2C1=O)c1ccc2c(c1)CCCC2 (stereo not drawn)	none | KCNK9 inh conf inactive | Kir2-1 spec inactive | KCNK9 uninduced inactive
CCOc1ccccc1NC(=O)N1CCC(C(=O)c2ccc(F)cc2)CC1	KCNK9 inh -10 | KCNK9 inh conf 42% | Kir2-1 spec inactive | KCNK9 uninduced 36%
CCCCCCCCCCOC(=O)Cn1c(COc2ccccc2OC)[n+](C)c2ccccc21	Kir21 block -17, KCNK9 inh -15 | KCNK9 inh conf 78% | Kir2-1 spec 84% | KCNK9 uninduced 42%
CC(C)=CCSc1nnc([C@@H](NC(=O)OC(C)(C)C)C(C)C)o1	none
